Compound activity: PubChem BioAssay, several laboratories
ABHD5-PLIN5 inh – ABHD5-PLIN5 interaction inhibitors, primary screen, cell lysate, split luciferase complementation, luminescence; Split G. princeps luciferase complementation, 4 h; inhibition, % at 4 µM; actives 0.78% (n = 360,000); Perilipin-5 (Homo sapiens) + 1-acylglycerol-3-phosphate O-acyltransferase ABHD5 (Homo …;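 active means inhibition above the mean inhibition across every tested compound plus 3 SD, cut at about 22% in these data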
Target sequence (Q00G26 whole entry, looked up): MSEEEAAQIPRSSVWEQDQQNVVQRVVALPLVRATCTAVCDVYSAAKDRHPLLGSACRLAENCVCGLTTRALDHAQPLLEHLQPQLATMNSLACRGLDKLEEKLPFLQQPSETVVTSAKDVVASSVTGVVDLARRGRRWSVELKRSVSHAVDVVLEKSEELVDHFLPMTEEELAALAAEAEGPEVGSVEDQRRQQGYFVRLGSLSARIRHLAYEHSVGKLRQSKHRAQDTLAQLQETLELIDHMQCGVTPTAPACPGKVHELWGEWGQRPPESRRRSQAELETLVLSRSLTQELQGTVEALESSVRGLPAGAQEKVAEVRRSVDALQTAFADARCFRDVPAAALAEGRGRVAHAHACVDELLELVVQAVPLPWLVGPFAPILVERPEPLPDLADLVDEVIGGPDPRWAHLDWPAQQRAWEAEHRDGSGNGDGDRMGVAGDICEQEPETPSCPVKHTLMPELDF
Target sequence (Q8WTS1 whole entry, looked up): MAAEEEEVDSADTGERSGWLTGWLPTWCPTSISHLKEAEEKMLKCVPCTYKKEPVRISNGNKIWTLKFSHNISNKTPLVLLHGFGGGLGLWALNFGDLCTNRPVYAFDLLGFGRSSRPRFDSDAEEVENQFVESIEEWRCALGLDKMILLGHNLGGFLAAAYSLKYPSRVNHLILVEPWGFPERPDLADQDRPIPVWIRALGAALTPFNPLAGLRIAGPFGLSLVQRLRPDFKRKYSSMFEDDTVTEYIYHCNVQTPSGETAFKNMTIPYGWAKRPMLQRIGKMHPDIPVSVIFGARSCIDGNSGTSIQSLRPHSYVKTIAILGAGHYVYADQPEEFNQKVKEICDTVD
Rpn11 inh – Rpn11 (PSMD14) deubiquitinase inhibitors, primary screen, biochemical, fluorescence polarization, uHTS; inhibition, % at 20 µM; actives 0.59% (n = 360,000); human 26S proteasome, Ub4-pepOG fluorescence polarization; 20S core pre-blocked with epoxomicin;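 active means inhibition at 20 µM, scaled to each plate's controls, above about 33%, limit read from the data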
XiGFP reactiv – activators of inactive X chromosome reactivation, primary screen, imaging, XiGFP fibroblasts, GFP high-content imaging, set 2; actives 0.055% (n = 360,000); activation, % at 7.58 µM; XiGFP mouse fibroblasts, % GFP-positive cells imaging, 3 d; cells co-treated with 5-aza-dC sensitizer; scaled so ellipticine positive control = 100%;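 active means mean normalized replicate activation at least 10% and every replicate at or above 10%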
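System: SV40-immortalized XiGFP fibroblast cells, line 68-5-11 / Incubation: 3-day compound exposure, then 15 min fixation at room temperature / Compound: single concentration per compound, delivered by pin transfer / Buffer or medium: DMEM plus 5-aza-dC sensitizer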
Rin1 Abl inh – inhibitors of Rin1-Abl protein binding, primary screen, biochemical, TR-FRET | Tyrosine-protein kinase ABL1 (Homo sapiens) + Ras and Rab interactor 1 (Homo sapiens), … | inhibition, % at 7.35 µM | actives 0.4% (n = 360,000); in the data active means inhibition above about 5%, passing the limit was not always enough
NadD inh – inhibitors of S. aureus NadD, primary screen, biochemical, colorimetric, uHTS; Nicotinate-nucleotide adenylyltransferase NadD (Staphylococcus aureus N315); purified NadD enzyme, colorimetric absorbance read-out; inhibition, % at 20 µM; actives 0.78% (n = 360,000); in the data active means inhibition above about 26%
Rin1-Abl confirm – Rin1-Abl binding inhibitor retest, confirmation, biochemical, TR-FRET. shares compounds with Rin1 Abl inh. purified proteins. inhibition, % at 7.35 µM. actives 49% (n = 1,300)
GFP quench – GFP fluorescence inhibitors and quenchers, artefact control for Rin1-Abl interaction inhibitor project, biochemical. shares compounds with Rin1 Abl inh. inhibitors/quenchers counterscreen. inhibition, % at 6.75 µM. actives 8.5% (n = 1,300). AID 602125, 2011;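 further: ABL1-eGFP fusion protein alone without its partner RIN1-SBP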
GFP quench dose – GFP fluorescence inhibitors and quenchers, dose response, artefact control for Rin1-Abl interaction inhibitor project, biochemical; IC50, µM; AID 602182, 2012; 230 tested, under 10 active; GFP fluorescence interference/quenching counterscreen; shares compounds with Rin1 Abl inh; call rule not given here;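 further: ABL1-eGFP fusion protein alone without its RIN1 binding partner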
Large screens that a line does not name were inactive (follow-up assays come after a bar, where shown). An excerpt weighted towards active compounds, which were near 1.9% of everything screened. Unless noted, no stated cut-off is given here; in the data, active means inhibition above about 6.5%; inactive means the rest.

COc1ccc(-n2nnc3c(=O)n(CC(=O)N4CCCC4)cnc32)cc1	Rin1 Abl inh 5.0 (no result: XiGFP reactiv) | Rin1-Abl confirm inactive | GFP quench inactive
CCn1c(SCC(=O)Nc2cccc(C)c2)nc2nc3c(cc2c1=O)COC(C)(C)C3	Rin1 Abl inh 7.5 | Rin1-Abl confirm 13 | GFP quench inactive
COc1ccc(C(C(=O)NCc2ccccc2)N(C(=O)c2snc(C(N)=O)c2N)c2ccccc2OC)cc1 (stereo not drawn)	Rin1 Abl inh 12 | Rin1-Abl confirm 14 | GFP quench inactive
CC12CCC(=O)N1C(C(=O)N1CCN(S(=O)(=O)c3ccc(Br)cc3Cl)CC1)CS2 (stereo not drawn)	Rin1 Abl inh 18.6 | Rin1-Abl confirm 17.4 | GFP quench inactive | GFP quench dose inactive
Cc1cc(N2CCOCC2)nc(SCC(=O)c2ccc(Cl)cc2)n1	Rin1 Abl inh 15 (no result: XiGFP reactiv) | Rin1-Abl confirm 15 | GFP quench inactive
Cc1ccc(-c2cnc3c(c2)C(=O)N([C@@H](C)CO)C[C@H](C)[C@@H](CN(C)S(C)(=O)=O)O3)cc1	none (no result: ABHD5-PLIN5 inh, Rpn11 inh, Rin1 Abl inh, NadD inh)
O=C(OCCCc1cc2ccccc2c(=O)o1)N1CCOCC1	none
C#CCO[C@@H]1C[C@H](n2cnc3c(NC(=O)c4ccccc4)ncnc32)O[C@@H]1CO	none
CC(C)C[C@H](N)c1nnc(SCC(=O)Nc2ccc(Br)cc2)o1	none
COc1ccc2ncc(S(=O)(=O)c3ccccc3)c(N3CCC4(CC3)OCCO4)c2c1	Rin1 Abl inh 8.2 | Rin1-Abl confirm inactive | GFP quench inactive
C[C@@H]1CN([C@@H](C)CO)C(=O)c2cc(Br)cnc2O[C@@H]1CN(C)CC1CCCC1	none (no result: ABHD5-PLIN5 inh, Rpn11 inh, Rin1 Abl inh, NadD inh)
CN1CCN(c2ccc(CNC(=O)C3Cc4c(-c5ccc(Cl)cc5)ccnc4O3)cc2)CC1 (stereo not drawn)	Rin1 Abl inh 15 | Rin1-Abl confirm 9.5 | GFP quench inactive
COc1ccc(CN2C[C@@H](CO)O[C@@H](n3cnc4c(NC5CCC5)ncnc43)C2)cc1	Rin1 Abl inh 12 | Rin1-Abl confirm 11 | GFP quench inactive
COc1cccc(-c2ccc3c(c2)O[C@H](CN(C)C(=O)C2CCOCC2)[C@H](C)CN([C@@H](C)CO)S3(=O)=O)c1	none (no result: ABHD5-PLIN5 inh, Rpn11 inh, Rin1 Abl inh, NadD inh)
CCOC(=O)CCCCC(=O)c1[nH]c(=O)[nH]c1Cn1cnc2ccccc21	Rin1 Abl inh 71.5 (no result: XiGFP reactiv) | Rin1-Abl confirm 79.1 | GFP quench inactive | GFP quench dose inactive
CN1CCCN(c2cc(-c3ccc4ccccc4c3)nc3ccnn23)CC1	Rin1 Abl inh 13 | Rin1-Abl confirm 12 | GFP quench 12
O=C1NCC(O)=C1C=NC12CC3CC(CC(C3)C1)C2	Rin1 Abl inh 31 (no result: XiGFP reactiv) | Rin1-Abl confirm 23 | GFP quench inactive | GFP quench dose inactive
CCN(CC)CCNC(=O)c1ccc(NC(=O)C2CCN(c3ncnc4sc(C)c(C)c34)CC2)cc1	Rin1 Abl inh 10 | Rin1-Abl confirm inactive | GFP quench inactive
CN(C(=O)c1ccc(NC(=O)Cc2ccc(NC(=O)C3CCN(C(=O)C4CCCC4)CC3)cc2)cc1)C1CC1	Rin1 Abl inh 78 | Rin1-Abl confirm 84 | GFP quench inactive
CO[C@@H](C(=O)N(C)C[C@@H]1OCc2ccccc2-c2c(n(C)c3ccccc23)C(=O)N([C@@H](C)CO)C[C@@H]1C)c1ccccc1	none (no result: ABHD5-PLIN5 inh, Rpn11 inh, Rin1 Abl inh, NadD inh)
